Bioassay records as filed in PubChem BioAssay.
Shown are actives, neighbours in structure and some others; about 2.6% of the full set was active somewhere.
Exocytosis inh – LAMP-1 surface exposure blockers, TALL-104 cells – cell-based, flow cytometry, MLPCN library, primary screen; TALL-104 LAMP-1 surface exposure; cells stimulated with thapsigargin and PMA; inhibition, % at 10 µM; actives 0.66% (n = 360,000);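 active means inhibition above about 55%, limit read from the data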
MC4R barr agon – MC4R agonists recruiting beta-arrestin, primary screen, cell-based, luminescence, agonist arm of biased-ligand search; AID 540308, 2011; actives 0.98% (n = 360,000); Melanocortin receptor 4 (Homo sapiens), P32245; U2OS MC4R beta-arrestin complementation; percent of melanotan II response, DMSO zero; activation, % at 8.9 µM;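 active means activation above a per-plate cutoff, the mean activation of sample wells on that plate plus 3 SD, cut at about 8% in these data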
T cell HTS – modulators of CD8 T cell-vesicle binding, primary screen, mouse 2C CD8+ T cells, flow cytometry; AID 2052, 2009; actives 0.068% (n = 330,000); 2C CD8+ T cell-vesicle binding; stronger effect = lower value; response (vesicle binding), % at 7 µM;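 active means response, share of CD8 T cells binding vesicles, and their 90th percentile fluorescence all below set limits, cut at about 80% in these data, passing the limit was not always enough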;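 further: values below 100% mean blocked vesicle binding to the CD8+ T cells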
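incubation = binding step 1.5 h, 37 °C, antibody labelling 20 min, ice | test system = 2C mouse CD8+ T cells | read-out basis = percent CD8+ FL2 mean versus row control | controls = Peptide-free naked vesicles (low) and QL9 vesicles with 0.7% DMSO vehicle (high) | detection = flow cytometry of vesicle-bound cells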
EP2 antag – human EP2 receptor antagonists, primary screen, TR-FRET cAMP, C6 glioma cells | C6 glioma cells expressing human EP2; cells stimulated with saturating PGE2 | actives 0.52% (n = 260,000) | Prostaglandin E2 receptor EP2 subtype (Homo sapiens), P43116 | inhibition, % at 25 µM | AID 1422, 2008;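 active means percent inhibition above 40 after rounding to a whole number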;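 further: rat C6 glioma host cells with rolipram phosphodiesterase inhibitor present; the protocol text gives 20 µM as final concentration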
Target sequence (P43116 whole entry, looked up): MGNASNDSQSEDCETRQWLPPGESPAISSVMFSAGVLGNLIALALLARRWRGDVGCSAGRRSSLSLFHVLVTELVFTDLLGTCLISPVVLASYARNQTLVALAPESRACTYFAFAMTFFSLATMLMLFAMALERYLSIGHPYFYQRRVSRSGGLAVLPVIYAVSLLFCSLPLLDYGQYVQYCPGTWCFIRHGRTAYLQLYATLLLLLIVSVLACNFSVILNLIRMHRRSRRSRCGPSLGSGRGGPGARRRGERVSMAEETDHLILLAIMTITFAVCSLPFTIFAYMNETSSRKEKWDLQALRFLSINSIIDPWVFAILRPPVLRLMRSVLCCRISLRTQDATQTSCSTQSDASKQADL
EP2 mod – EP2 receptor modulators, cAMP readout, primary screen, cell-based, HTRF cAMP, PGE2 stimulation. EP2-expressing cells, cAMP HTRF FRET, PGE2 co-stimulation. induction, % at 25 µM. actives 0.83% (n = 260,000). AID 940, 2007;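 active means compounds whose cAMP rise, as percent of the full-agonist control response, exceeds 60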;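 further: rat C6 glioma line stably carrying human EP2 under a CMV promoter; the protocol text gives 20 µM as final concentration; 100% = response of wells given 1 µM PGE2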
MC4R antagonist – MC4R antagonists of cAMP signaling, primary screen, cell-based, TR-FRET, antagonist arm of biased-ligand search | Melanocortin receptor 4 (Homo sapiens), P32245 | MC4R-expressing cells, MTII-stimulated cAMP, LANCE TR-FRET | inhibition, % at 6.5 µM | actives 0.48% (n = 360,000);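 active means inhibition above its plate's cutoff, the mean of tested wells on that plate plus 3 SD, cut at about 29% in these data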;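 further: 0% = Melanotan II alone and 100% = Melanotan II plus saturating MCL0020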
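Test system: U2OS cells stably expressing human melanocortin 4 receptor (MC4R); also added: Melanotan II challenge; compound: 6.5 µM single dose; timing: 30-min compound preincubation, 1-h Melanotan II challenge, 1-h detection, room temperature; signal: Eu-cAMP/anti-cAMP TR-FRET, emission 671 nm; repeats: one well per compound, no replicates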
The depositor's hits bear a star; i = inactive; . = no result given; ! = not confirmed by another sample.

SMILES	Exocytosis inh	MC4R barr agon	T cell HTS	EP2 antag	EP2 mod	MC4R antagonist
Cc1ccc(C2(C)CC(C)(C)N(C(=O)CSc3nnc(C)s3)c3ccccc32)cc1 (configuration not stated)	-1	2	217	17	47	1
COc1ccc(CC(=O)Nc2ccc(-c3cn4cccc(C)c4n3)cc2)cc1OC	26	1	245	10	-31	5
COC(=O)c1c(NC(=O)C(C)C)sc(C(=O)Nc2ccccc2OC)c1C	.	.	.	14	7	.
O=C1C=CC2(C=C1)O[C@H](Cc1ccccc1)[C@@H](Cc1ccccc1)O2	98*	-2	.	.	.	27
CC(C)=CCc1c(O)cc(O)c2c(=O)c3c(CC=C(C)C)c(O)ccc3oc12	.	.	311	42*	.	.
CC1Cc2nc(SCC(=O)NC3CCCCC3)n(C)c(=O)c2S1 (configuration not stated)	-2	-2	366	98*	12	-1
CCOCCCNC(=O)/C(C#N)=C/c1ccc(Cl)c([N+](=O)[O-])c1	66*	-1	101	14	-49	23
N=C(N)SCc1cn(-c2ccccc2)nc1-c1ccc(Br)cc1	33	17*	.	7	-16	1
Clc1ccc(/C=N/NC(=Nc2ccccc2)c2ccccn2)c(Cl)c1	-4	1	308	.	61*	18
CCn1c(=S)[nH]c2scc(-c3cccs3)c2c1=O	2	-5	.	70*	-17	20
C=CCn1c(=O)c(C(=O)NCC)c(O)c2ccccc21	.	.	.	-1	70*	.
CCOC(=O)C1CCN(c2nc3c(C)cccn3c(=O)c2/C=C(\C#N)S(=O)(=O)c2ccccc2)CC1	84*	-1	736	10	-3	-18
COC(=O)c1ccc(C(=O)OC)c(NC(=O)CN2CCN(c3ccc(OC)cc3)CC2)c1	0	2	286	13	-3	-2
CCOc1ccc(-c2c(C(=O)N/N=C/c3ccc(OC)cc3)nnn2-c2nonc2N)cc1	6	-2	7.5*	18	6	5
CC(C)(C)C1CCC(OC(=O)c2cncc(Br)c2)CC1 (configuration not stated)	-5	-2	360	7	12	9
COc1ccc(C(=O)Nc2ccc(Nc3ccccc3)cc2)cc1[N+](=O)[O-]	25	1	159	.	.	-10
CCOc1ccccc1NC(=O)CSc1nc(C)nc2sc(C)c(C)c12	.	.	.	5	73*	.
Cc1cccc2[nH]c3c(N4CCN(C(=O)c5ccco5)CC4)ncnc3c12	0	-2	i	9	-24	6
Cn1c(/C=C/c2ccc(Br)cc2)nc2ccccc2c1=O	4	9.0*	72	.	.	26
CC(=O)N(C1=C(Cl)C(=O)c2ccccc2C1=O)C1CCCCC1	90*	-2	118	124*	-30	10
CC(NC(=O)Nc1cccc(Cl)c1)C(c1cccs1)N1CCCC1 (configuration not stated)	-1	0	98	12	-4	-3
Cc1nc2ccccn2c1C(=O)N=Nc1c(O)n(CCC(C)C)c2ccccc12	71*	2	153	51*	-16	17
CCCCNC(=O)CSc1nc2cc(OC)c(OC)cc2c(=O)n1Cc1ccc(OC)cc1	0	-2	195	8	22	4
Cc1cc(C)nc(NC(=O)c2cc(-c3ccc4c(c3)OCO4)nc3ccccc23)c1	-13	1	107	.	.	13
CC1(C)Cc2cccc(C(=O)Nc3ccc(F)cc3F)c2O1	-2	2	550	4	82*	15
SMILES	Exocytosis inh	MC4R barr agon	T cell HTS	EP2 antag	EP2 mod	MC4R antagonist
Cc1ccc2nc(/C(C#N)=C\c3ccc([N+](=O)[O-])o3)[nH]c2c1	62*	766*	19	64*	-40	-47
COc1ccc(CN(C)C(=O)COC(=O)c2c(C)nn(-c3ccc(F)cc3)c2Cl)cc1	6	-3	452	.	.	-2
CC(C)OC(=O)c1sc2nc(-c3ccccc3)ccc2c1N	19	9.5*	276	13	8	7
NC(N)=N/N=C/c1ccccc1	1	-1	367	17	-41	1
Cc1ccc(NC(=O)c2sc3ncn(CC(=O)N4CCN(c5ccccn5)CC4)c(=O)c3c2C)cc1	-5	-1	.	.	.	-1
CCN(CC)C(=O)C(c1ccccc1)S(=O)(=O)N1CCOCC1 (configuration not stated)	-7	1	.	.	.	1
Cc1cc(NC(=O)c2cnn3c(C(F)(F)F)cc(-c4ccccc4)nc23)no1	8	0	352	51*	-55	4
Cc1cc(-c2[nH]nc3c2C(c2ccc(C(F)(F)F)cc2)C(C#N)=C(N)O3)c(C)s1 (configuration not stated)	.	.	.	12	61*	.
CCOc1ccc(CN(C)C(=O)[C@H](Cc2ccccc2)NC(=O)OCc2ccccc2)cc1OC	56*	2	645	.	.	1
C(=N\Nc1nc2ccccc2[nH]1)/c1ccccc1	-4	1	383	10	-19	2
O=C(Nc1cnn(Cc2ccc(F)cc2)c1)c1cc(-c2cccs2)on1	0	13*	308	5	-27	-1
CC(C)c1ccccc1NC(=O)Nc1nnc([C@@H]2C[C@H](O)[C@@H](CO)O2)s1	0	1	.	.	.	-3
CCC1CCCCN1C(=O)COC(=O)CSc1ccc(C(N)=O)cc1[N+](=O)[O-] (configuration not stated)	-15	0	476	.	.	13
CCOc1cc(/C=N\Nc2ncc(F)c(N3CCOCC3)n2)ccc1Oc1nc(Cl)ncc1F	83*	0	235	10	-15	7
CCCN1C(=O)/C(=C/c2ccc(C)o2)SC1=Nc1ccc(OCC)cc1	70*	0	135	2	-36	7
COc1ccccc1NS(=O)(=O)c1cccc(C(=O)NNC(=O)c2ccc(O)c(Cl)c2)c1	10	-5	467	.	.	11
Cc1cc(C)c(S(C)(=O)=O)c(S(=O)(=O)c2ccc(Cl)cc2)n1	-2	0	329	9	22	4
COc1ccc(OC)c(-c2csc(N(C)C(=O)COc3ccc(C)cc3)n2)c1	.	.	.	54*	32	.
O=C(COC(=O)c1ccccc1)Nc1ccc(Cl)cn1	0	1	295	6	-9	2
O=C(CCN1CCCCCC1)c1ccccc1	-4	-1	184	52*	-7	11
CCCc1ccc(O)c(N=Cc2cc(Br)cc(OCC)c2O)c1	31	12*	176	7	51	15
COc1cc(OC)c(NC(=S)Nc2cccc(C)c2)cc1Cl	-2	0	121	3	-6	-1
CC1=CN2C(=N)/C(=C/c3ccc([N+](=O)[O-])o3)C(=O)N=C2S1	80*	-2	931	104*	-10	27
COc1cccc(NC(=O)NCCC2=CCCCC2)c1	-2	-2	273	9	-36	4
CC1=NN(c2ccccc2C(=O)O)C(=O)C1N=Nc1ccccc1 (configuration not stated)	-6	-1	204	.	.	6
